Data taken from ChEMBL document CHEMBL3244421, “Antiarrhythmic activity of some N-alkylbispidinebenzamides” (J Med Chem, 1979).

Experiments:
[1] = Antiarrhythmic activity in New Zealand rabbit left atrium assessed as reduction in maximum following frequency (MFF); format: functional, Oryctolagus cuniculus, Cardiac atrium
Summary of the method: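 Left atria from male New Zealand white rabbits, mounted in Krebs-Henseleit buffer at 35 °C and aerated with 95% O2-5% CO2. Driven by 10-ms square-wave pulses at five times threshold voltage. Control maximum following frequency (MFF) was determined first, then MFF reduction at 1, 3, 13, 33 and 133 μM. ED25 (concentration reducing MFF to 75% of control) was estimated from dose-response curves.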

[2] = tested on: Mus musculus; test: Ratio of LD50 for CF1 mouse to ED50 for antiarrhythmic activity in CF1 mouse; set-up: species or system Heart
[3] = Toxicity in New Zealand rabbit assessed as reduction in force of left atrial contraction; format: tissue-based, Oryctolagus cuniculus, Cardiac atrium
[4] = tested on: Mus musculus; test: Antiarrhythmic activity in ip dosed CF1 mouse assessed as protection against chloroform-induced ventricular fibrillation; format: functional; conditions: CF1, Heart
Summary of the method: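 Adult female CF1 mice; protection against ventricular fibrillation provoked by chloroform exposure, used as the first screen of antiarrhythmic activity.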

[5] = Acute toxicity in ip dosed CF1 mouse; format: organism-based; conditions: in vivo
[6] = Ratio of ED25 for reduction in force of left atrial contraction in New Zealand rabbit to ED25 for reduction in maximum following frequency in New Zealand rabbit left atrium; set-up: species or system Oryctolagus cuniculus, Cardiac atrium

SMILES	ED25 [1]	Ratio LD50/ED50 [2]	ED25 [3]	ED50 [4]	LD50 [5]	Ratio [6]
CN1CC2CC(C1)CN(C(=O)c1ccccc1)C2.O=C(O)/C=C/C(=O)O	400 µM	7.29	> 400 µM	85 µmol/kg	621 µmol/kg	
COc1ccc(C(=O)N2CC3CC(CN(C)C3)C2)cc1.O=C(O)/C=C/C(=O)O	500 µM	5.93	> 400 µM	78 µmol/kg	463 µmol/kg	
COc1cc(C(=O)N2CC3CC(CN(C)C3)C2)cc(OC)c1OC.O=C(O)/C=C/C(=O)O		3.91		137 µmol/kg	535 µmol/kg	
CN1CC2CC(C1)CN(C(=O)c1ccc(Cl)cc1)C2.O=C(O)/C=C/C(=O)O	110 µM	10.89	400 µM	49 µmol/kg	535 µmol/kg	3.64
CN1CC2CC(C1)CN(C(=O)c1ccc(Cl)c(Cl)c1)C2.O=C(O)/C=C/C(=O)O		1.05		470 µmol/kg	492 µmol/kg	
CCCCN1CC2CC(C1)CN(C(=O)c1ccccc1)C2.Cl		2.07		242 µmol/kg	500 µmol/kg	
CCCCN1CC2CC(C1)CN(C(=O)c1ccc(OC)cc1)C2.O=C(O)/C=C/C(=O)O		4.6		106 µmol/kg	488 µmol/kg	
CCCCN1CC2CC(C1)CN(C(=O)c1ccc(Cl)cc1)C2.O=C(O)/C=C/C(=O)O		3.45		134 µmol/kg	463 µmol/kg	
CCCCN1CC2CC(C1)CN(C(=O)c1ccc(Cl)c(Cl)c1)C2.O=C(O)/C=C/C(=O)O		2.71		223 µmol/kg	605 µmol/kg	
CC(C)N(CCC(C(N)=O)(c1ccccc1)c1ccccn1)C(C)C (stereo not given) [DISOPYRAMIDE]	18 µM	5.77	56 µM	90 µmol/kg	517 µmol/kg	3.11
